Measurements collected from several papers.
Protocols differ between the studies behind these lines.
Target: Mitogen-activated protein kinase kinase kinase 10 (MAP3K10, Homo sapiens, UniProt Q02779)

CNC(=O)[C@@H]1CC[C@@H](n2c(-c3ccc4cnccc4c3)nc3ccc(C(=O)NCc4cccc(C(N)=O)c4)cc32)C1 — remaining binding (binding; competition with immobilised ligand; 1 µM): 86%
Nc1ncc2c(n1)-c1c([nH]c3ccc(C#CC4CC4)cc13)CCCC2 — remaining binding (binding; competition with immobilised ligand; 1 µM): 91%
c1cnn2ncc(-c3ccnc(N4CCC45COC5)n3)c2c1 — remaining binding (binding; 1 µM): 100%
C[C@@H](c1ccc(-n2cnc3c(N)ncnc32)cc1)N1CCc2nn(C)c(Cc3ccccc3)c2C1=O — remaining binding (binding; competition with immobilised ligand; 0.1 µM): 82%
O=C(NCCCN1CCOCC1)c1ccc(Nc2nccc(-c3cc4ccccc4s3)n2)cc1 — remaining binding (binding; competition with immobilised ligand; 1 µM): 37%
O=C(NCC1CCOCC1)c1n[nH]cc1NC(=O)c1c(F)cccc1F — remaining binding (binding; competition with immobilised ligand; 1 µM): 100%
c1ccc(N2CCN(Cc3nc4ccccc4[nH]3)CC2)nc1 — remaining binding (binding; competition with immobilised ligand; 1 µM): 93%
CN(C)c1nccc(-c2cnc3ncccn23)n1 — remaining binding (binding; 1 µM): 72%
C[C@H](c1ccnc(Nc2nc3ccc(-c4cc(N(C)C)ncn4)cc3[nH]2)c1)N1CCN(C(=O)CC(F)(F)F)CC1 — remaining binding (cell-free assay; competition with immobilised ligand; 0.1 µM): 100%
O=C(NCCCN1CCOCC1)c1ccc(Nc2ncc(Cl)c(-c3ccc(Cl)s3)n2)cc1 — remaining binding (binding; competition with immobilised ligand; 1 µM): 3%
c1cncc(-c2cccc(Nc3nccc(NC4CCCCC4)n3)c2)c1 — remaining binding (binding; competition with immobilised ligand; 10 µM): 49%
COc1cc(-c2cn(C3CCc4ccccc4N(CC(F)(F)F)C3=O)nn2)ccc1-n1ccc(C)n1 (stereo not drawn) — remaining binding (cell-free assay; competition with immobilised ligand; 1 µM): 96%
CN(c1nccc(-c2cnn3ncccc23)n1)C1CC1 — remaining binding (binding; 1 µM): 76%
COc1ccc2c(c1)O[C@H](c1ccc(OC)c(OC)c1)C[C@@H]2NC(=O)C1(c2ccc3c(c2)OC(F)(F)O3)CC1 — remaining binding (cell-free assay; competition with immobilised ligand; 1 µM): 97%
N[C@H]1CCN(c2nccc(-c3cnn4ncccc34)n2)C1 — remaining binding (binding; 1 µM): 92%
O=c1nc(-c2ccccn2)sc2ccccc12 — remaining binding (binding; competition with immobilised ligand; 1 µM): 100%
CN(CCCC(F)(F)F)c1nccc(-c2cnn3ncccc23)n1 — remaining binding (binding; 1 µM): 0%
Cc1cc(-n2nc(Cc3cc(F)cc(C(F)(F)F)c3)nc2C)ccc1C(N)=O — remaining binding (cell-free assay; competition with immobilised ligand; 1 µM): 95%
COc1cnc(Nc2cccc(S(N)(=O)=O)c2)nc1N1CCN(c2ccccc2)C(=O)C1 — remaining binding (binding; competition with immobilised ligand; 1 µM): 79%
CN(C)c1ncc(F)c(-c2cnn3ncccc23)n1 — remaining binding (binding; 1 µM): 100%
O=C(c1ccc(Nc2nccc(-c3cc4ccccc4s3)n2)cc1)N1CCC(N2CCCC2)CC1 — remaining binding (binding; competition with immobilised ligand; 1 µM): 21%
